Data on eleven compounds can be found in ChEMBL document CHEMBL2424651, “Synthesis and antiproliferative activity of new cytotoxic tri- and tetraazabenzo[3,2-a]fluorene-5,6-dione derivatives” (Bioorg Med Chem Lett, 2013).

One assay deals with NCI-H460. In words: Cytotoxicity against human NCI-H460 cells after 48 hrs by resazurin dye assay. The note with it: NCI-H460, 48 h. Type of assay: functional, cell-based. The gist of the method: (§1)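 Cells were seeded in the supplier-recommended growth medium and grown 24 h at 37 °C/5% CO2, with density set per line to give a linear signal. Compound exposure was 48 h in total. Resazurin (0.2 mg/mL in DPBS) was added for the final 3 h, and fluorescence was read at 590 nm. Data were expressed as % efficacy against non-treated cells and cell-free blanks on each plate. EC50 came from non-linear regression.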
In general terms: The colour change of resazurin is a common sign of viable cells or microbes.

The test system of assay [1] is SK-OV-3. In words: Cytotoxicity against human SKOV3 cells after 48 hrs by resazurin dye assay. Type of assay: functional, cell-based. The note with it: SK-OV-3, 48 h. Summed up: as §1
Assay [2] is described as follows: Cytotoxicity against human KB/HeLa cells after 48 hrs by resazurin dye assay. Format: functional, cell-based. The gist of the method: as §1
Assay [3] concerns SK-OV-3. In words: Cytotoxicity against human SKOV3 cells at 31.6 uM after 48 hrs by resazurin dye assay. Type of assay: functional. As to conditions: SK-OV-3, 48 h.

Usually EC50 stands for the concentration that produces a half-maximal response. A low value points to a more potent agent. In general, inhibition refers to the change of the read-out against control, counted positive when it falls.

On to `O=C1C(=O)c2c(nc3ccccn23)-c2ccncc21`, for which the EC50 in the assay with NCI-H460 stood at 242 nM; with SK-OV-3 [1], 498 nM; in assay [2], 244 nM.

With `O=C1C(=O)c2c(nc3ccc(Cl)cn23)-c2ccncc21`, the EC50 in the assay with NCI-H460 was 342 nM; in the assay with SK-OV-3 [1] it was 525 nM; in assay [2] it was 394 nM.

Regarding `O=C1/C(=N\OCCO)c2cnccc2-c2nc3ccccn3c21`, the EC50 with NCI-H460 turned out to be 521 nM; with SK-OV-3 [1] it was 2060 nM; in assay [2] it was 532 nM.

As to `CN(C)CCO/N=C1\C(=O)c2c(nc3ccccn23)-c2ccncc21`, the EC50 in the assay on NCI-H460 was found to be 414 nM; with SK-OV-3 [1], 931 nM; in assay [2], 406 nM.

As for `CN(C)CCN(C)c1cc2c(cn1)C(=O)C(=O)c1c-2nc2ccc(Cl)cn12`, the inhibition at 31.6 µM with SK-OV-3 [3] is < 30%. The EC50 is 2140 nM with NCI-H460 and 2800 nM in assay [2].

With `O=C1C(=O)c2c(nc3ccccn23)-c2cnccc21`, the results for the EC50 (with NCI-H460; with SK-OV-3 [1]; in assay [2]) were 620 nM, 1220 nM and 917 nM, respectively.

`O=C1/C(=N\OCCO)c2ccncc2-c2nc3ccccn3c21`: the figures for the EC50 (with NCI-H460; in the assay on SK-OV-3 [1]; in assay [2]) were 3880 nM, 14700 nM and 4350 nM, respectively.

Regarding `CN(C)CCO/N=C1\C(=O)c2c(nc3ccccn23)-c2cnccc21`, the EC50 in the assay with NCI-H460 came to 2670 nM; in the assay on SK-OV-3 [1], 2930 nM; in assay [2] it was 6150 nM.

As for `O=C1C(=O)c2c(nc3ccccn23)-c2ncncc21`, the EC50 turned out to be 337 nM in the assay on NCI-H460, 283 nM with SK-OV-3 [1] and 145 nM in assay [2].

In the case of `COc1cccc2c1C(=O)c1c(O)c3c(c(O)c1C2=O)C[C@@](O)(C(=O)CO)C[C@@H]3O[C@H]1C[C@H](N)[C@H](O)[C@H](C)O1` [DOXORUBICIN], the EC50 in the assay on NCI-H460 was 40 nM; with SK-OV-3 [1], 290 nM; in assay [2] it was 250 nM.

As for `O=C1c2c(O)ccc(O)c2C(=O)c2c(NCCNCCO)ccc(NCCNCCO)c21` [MITOXANTRONE], the results for the EC50 (in the assay on NCI-H460; in assay [2]) were 30 nM and 420 nM, respectively.
